Results taken from ChEMBL document CHEMBL4406854, “Synthesis and in-vitro anti-HIV-1 evaluation of novel pyrazolo[4,3-c]pyridin-4-one derivatives” (Eur J Med Chem, 2019).
The source made the active and inactive calls. The calls are words filed in the database; no cut-off is given here.

Columns and labels:
[1] = test system: Human immunodeficiency virus 1; test: Antiviral activity against HIV1 VB59 infected in human TZM-bl cells incubated for 48 hrs by bright Glo-luciferase reporter gene assay; format: functional, organism-based; details: Human immunodeficiency virus 1, VB59, TZM-bl
How it was run: (§1)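 TZM-bl cells (10^4/well, seeded the day before) were infected with pre-titrated HIV-1 VB59 or UG070 stocks for 2 h. Serial two-fold dilutions at sub-toxic concentrations were then added, with AZT as control, for 48 h. Britelite plus luciferase substrate was added and RLU measured. IC50 was derived from percent inhibition against infected untreated and uninfected controls.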

[2] = Cytotoxicity against human TZM-bl cells assessed as reduction in cell viability incubated for 48 hrs by MTT assay; format: cell-based
How it was run: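 TZM-bl cells (10^4/well) were seeded overnight at 37 °C in humidified 5% CO2. Serial two-fold dilutions were added, with AZT as control, for 48 h. Viability was read by MTT, and CC50 (concentration leaving 50% of cells viable) was obtained by non-linear regression.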

[3] = Cytotoxicity against human PBMC cells assessed as reduction in cell viability incubated for 5 days by MTT assay; format: cell-based
How it was run: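 PBMCs (0.2×10^6 cells/well) were activated with PHA-p (5 µg/mL) and IL-2 (5 U/mL) and exposed to serial two-fold compound dilutions at 37 °C, 5% CO2, for 5 days. Viability was measured by MTT and CC50 calculated.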

[4] = test system: Human immunodeficiency virus 1; test: Antiviral activity against HIV1 VB51 infected in human PBMC cells incubated for 5 days by bright Glo-luciferase reporter gene assay; format: functional, organism-based; details: Human immunodeficiency virus 1, VB51, 120 h
How it was run: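 PBMCs (0.2×10^6 cells/well) were activated with PHA-p (5µg/mL) and IL-2 (5U/mL). Sub-toxic concentrations, chosen from a 5-day MTT CC50 at 37 °C in 5% CO2, were used against R5-tropic HIV-1 VB51.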

[5] = Therapeutic index, ratio of CC50 for human TZM-bl cells to IC50 for antiviral activity against HIV1 N119 infected in human TZM-bl cells; format: toxicity, cell-based; details: read-out: Ratio CC50/IC50
How it was run: (§2)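 TI = CC50/IC50. CC50 came from TZM-bl cells (10^4/well) exposed to serial two-fold dilutions for 48 h at 37 °C, 5% CO2, with MTT viability and non-linear regression fitting. IC50 came from TZM-bl cells infected 2 h, treated with sub-toxic two-fold dilutions for 48 h, with luciferase RLU read-out.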

[6] = test system: Human immunodeficiency virus 1; test: Antiviral activity against HIV1 NARI-DR infected in human TZM-bl cells incubated for 48 hrs by bright Glo-luciferase reporter gene assay; format: functional, organism-based; details: Human immunodeficiency virus 1, NARI-DR
How it was run: (§3)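 TZM-bl cells (HeLa-derived, expressing CD4/CXCR4/CCR5, with an LTR-driven luciferase reporter) were seeded at 10^4 cells/well overnight. Cells were infected with pre-titrated virus for 2 h, then given serial two-fold dilutions of sub-toxic compound concentrations and incubated 48 h. Luciferase substrate was added and RLU read. IC50 was taken from percent inhibition versus infected untreated controls. NVP and AZT served as controls.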

[7] = Therapeutic index, ratio of CC50 for human PBMC cells to IC50 for antiviral activity against HIV1 VB51 infected in human PBMC cells
[8] = Therapeutic index, ratio of CC50 for human TZM-bl cells to IC50 for antiviral activity against HIV1 NARI-DR infected in human TZM-bl cells; format: toxicity, cell-based; details: read-out: Ratio CC50/IC50; how it was run: as §2
[9] = Therapeutic index, ratio of CC50 for human TZM-bl cells to IC50 for antiviral activity against HIV1 92/BR/018 infected in human TZM-bl cells; format: toxicity, cell-based; details: read-out: Ratio CC50/IC50; how it was run: as §2
[10] = test system: Human immunodeficiency virus 1; test: Antiviral activity against HIV1 N119 infected in human TZM-bl cells incubated for 48 hrs by bright Glo-luciferase reporter gene assay; format: functional, organism-based; details: Human immunodeficiency virus 1, N119, TZM-bl; how it was run: as §3
[11] = test system: Human immunodeficiency virus 1; test: Antiviral activity against HIV1 92/BR/018 infected in human TZM-bl cells incubated for 48 hrs by bright Glo-luciferase reporter gene assay; format: functional, organism-based; details: Human immunodeficiency virus 1, 92/BR/018, TZM-bl; how it was run: as §3
[12] = test system: Human immunodeficiency virus 1; test: Antiviral activity against HIV1 UG070 infected in human TZM-bl cells incubated for 48 hrs by bright Glo-luciferase reporter gene assay; format: functional, organism-based; details: Human immunodeficiency virus 1, UG070, TZM-bl; how it was run: as §1
[13] = Therapeutic index, ratio of CC50 for human TZM-bl cells to IC50 for antiviral activity against HIV1 VB59 infected in human TZM-bl cells; format: toxicity, cell-based; details: read-out: Ratio CC50/IC50
How it was run: (§4)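 TI = CC50/IC50. CC50 came from 48 h MTT viability of TZM-bl cells. IC50 came from 48 h luciferase read-out in TZM-bl cells infected for 2 h with HIV-1 UG070 or VB59 and then treated with two-fold dilutions at sub-toxic concentrations.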

[14] = test system: Human immunodeficiency virus 1; test: Antiviral activity against HIV1 NL4.3 infected in human TZM-bl cells measured upto 10 hrs by bright Glo-luciferase reporter gene assay; format: functional, organism-based
How it was run: (§5)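 Time-of-addition: TZM-bl cells seeded at 10^4 cells/well and incubated overnight, then infected with HIV-1 NL4.3 (400 TCID50) in complete DMEM containing […] DEAE-dextran. Compounds and reference antiretrovirals were applied at five times their IC50 at 0, 1, 2, 3, 4, 6, 8, 10, 18 and 24 h post infection. Luciferase (RLU) was read 48 h post infection, in triplicate, as mean±SD.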

[15] = test system: Human immunodeficiency virus 1; test: Antiviral activity against HIV1 NL4.3 infected in human TZM-bl cells measured upto 3 hrs by bright Glo-luciferase reporter gene assay; format: functional, organism-based; how it was run: as §5
[16] = Therapeutic index, ratio of CC50 for human TZM-bl cells to IC50 for antiviral activity against HIV1 UG070 infected in human TZM-bl cells; format: toxicity, cell-based; details: read-out: Ratio CC50/IC50; how it was run: as §4

| Compound | IC50 [1] | CC50 at 48 h [2] | selectivity ratio [13] | also measured |
| --- | --- | --- | --- | --- |
| Cc1cc2c(cnn2-c2cc(F)cc(F)c2)c(=O)[nH]1 | > 192 µM | 130 µM | – | – |
| Cc1ccnc2c1NC(=O)c1cccnc1N2C1CC1 [NEVIRAPINE] | – | – | – | CC50 at 120 h [3]: 1000 µM; IC50 [4]: 0.19 µM; selectivity ratio [5]: 4.3; IC50 [6]: 232 µM; selectivity ratio [7]: 5280; selectivity ratio [8]: 2.6; selectivity ratio [9]: 1990; IC50 [10]: 140 µM; IC50 [11]: 0.3 µM |
| Cc1cc2c(cnn2-c2ccc(F)c(F)c2)c(=O)[nH]1 | > 192 µM | 133 µM | – | – |
| Cc1cc2c(cnn2-c2cc(Cl)cc(Cl)c2)c(=O)[nH]1 | > 171 µM | 93.5 µM | – | – |
| Cc1cc2c(cnn2-c2ccc(C(F)(F)F)cc2)c(=O)[nH]1 | > 171 µM | 100 µM | – | – |
| Cc1cc2c(cnn2-c2ccc(Cl)c(Cl)c2)c(=O)[nH]1 | > 171 µM | 93.5 µM | – | – |
| Cc1cn([C@H]2C[C@H](N=[N+]=[N-])[C@@H](CO)O2)c(=O)[nH]c1=O [ZIDOVUDINE] | – | 872 µM | – | CC50 at 120 h [3]: 1070 µM |
| Cc1cc(C)cc(-n2ncc3c(=O)[nH]c(C)cc32)c1 | 3.67 µM | 679 µM | 185 | CC50 at 120 h [3]: 592 µM; IC50 [4]: 8.65 µM; selectivity ratio [5]: 210; IC50 [12]: 2.79 µM; IC50 [6]: 2.53 µM; Activity [14]: Active; selectivity ratio [7]: 68; Activity [15]: Active; selectivity ratio [8]: 268; selectivity ratio [9]: 91; IC50 [10]: 3.24 µM; IC50 [11]: 7.42 µM; selectivity ratio [16]: 243 |
| Cc1cc2c(cnn2-c2ccc(Cl)cc2)c(=O)[nH]1 | > 193 µM | 260 µM | – | – |
| Cc1cc2c(cnn2-c2ccc(C(C)(C)C)cc2)c(=O)[nH]1 | > 178 µM | 45.9 µM | – | – |
| Cc1ccc(-n2ncc3c(=O)[nH]c(C)cc32)cc1 | 58.1 µM | 383 µM | 6.6 | IC50 [12]: 229 µM; selectivity ratio [16]: 1.67 |

Second part, led by results:

| IC50 [1] | Compound | CC50 at 48 h [2] | selectivity ratio [13] | also measured |
| --- | --- | --- | --- | --- |
| 128 µM | Cc1cc2c(cnn2-c2cccc(C(F)(F)F)c2)c(=O)[nH]1 | 34.1 µM | – | – |
| 247 µM | COc1cccc(-n2ncc3c(=O)[nH]c(C)cc32)c1 | 553 µM | 2.24 | IC50 [12]: > 196 µM |
| 138 µM | Cc1cc2c(cnn2-c2ccc(Br)cc2)c(=O)[nH]1 | 79.8 µM | 0.58 | – |
| 139 µM | Cc1cc2c(cnn2-c2cccc(Br)c2)c(=O)[nH]1 | 72.6 µM | 0.52 | – |
| 126 µM | Cc1cc2c(cnn2-c2ccc(C)c(C)c2)c(=O)[nH]1 | 93.4 µM | 0.74 | – |
| > 206 µM | Cc1cc2c(cnn2-c2cccc(F)c2)c(=O)[nH]1 | 159 µM | – | – |
| 121 µM | Cc1cc2c(cnn2-c2ccccc2)c(=O)[nH]1 | 708 µM | 5.86 | IC50 [12]: 444 µM |
